Assay [1] addresses T1, PHF1 Tudor domain (Homo sapiens, UniProt O43189). The settings on record: previously reported 10-mer peptide; cited from earlier work.
A further assay concerns the target PHF1 Tudor F65A (Homo sapiens, UniProt O43189, F65A). The assay is described as follows: ITC binding to PHF1 Tudor aromatic cage mutant F65A. The method, boiled down:
(§1)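 ITC at 25 °C in 25 mM Tris-HCl pH 7.5, 150 mM NaCl, 2 mM β-mercaptoethanol; typically 100 µM protein, 1 mM compound (10:1). 26 injections, 180 s apart, one-site fit. Fits reach Kd ~100 µM; weaker binding is reported >100 µM. Two independent runs, mean ± SD.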

The next assay concerns the target PHF1 Tudor Y47A (Homo sapiens, UniProt O43189, Y47A). The assay is described as follows: ITC binding to PHF1 Tudor aromatic cage mutant Y47A. The method, boiled down:
as §1

In the next assay the target is PHF1 Tudor W41A (Homo sapiens, UniProt O43189, W41A). Nature of the assay: ITC binding to PHF1 Tudor aromatic cage mutant W41A. The method, boiled down: as §1
Assay [2] concerns the target T1, PHF1 Tudor domain. Nature of the assay: ITC binding to PHF1 Tudor domain. The settings on record: wildtype PHF1 Tudor domain.
The target in assay [3] is H3K36me3 15-residue peptide (Homo sapiens) (UniProt P68431). The following applies: cited from earlier work.
The target in assay [4] is H3K36me3 peptide 31-40 (Homo sapiens) (UniProt P68431). The following applies: cited from earlier work.
In assay [5] the target is T2, PHF1 Tudor domain (residues 25-87), N-terminal His tag (UniProt O43189-1 25-87). The assay is described as follows: ITC.
Assay [6] concerns the target PHF1 Tudor domain (residues 25-87) Y47A, N-terminal His tag (UniProt O43189-1 25-87, Y47A). Nature of the assay: ITC.
The target in assay [7] is T2, PHF1 Tudor domain (residues 25-87), …. Nature of the assay: ITC. This is another data set of the same source.
For assay [8], the target named is PHF19 Tudor domain (residues 49-115), N-terminal His tag. The assay is described as follows: ITC.

The text below walks through data of paper PMC8225578 (Journal of medicinal chemistry, 2021).

Read-outs that look alike come from different tables or passages of the source. Starred links: 1 amine or outer side, 2 acyl side, 3 side chain; linkers in the order of their positions; H or OH if unused. Non-standard residues stand in square brackets, D forms with d. Residues, ends and D or L forms follow the SMILES beside them. No end group written: not given here. X2 = N6‑isopropyl‑N6‑phenethyl‑lysine, CC(C)N(CCCC[C@H](N[*:1])C(=O)[*:2])CCc1ccccc1; Lys(Et,iPr) = CCN(CCCC[C@H](N)C(=O)O)C(C)C; Me3 = trimethyl (on lysine, Kme3)

T2 sequence (O43189 25-87): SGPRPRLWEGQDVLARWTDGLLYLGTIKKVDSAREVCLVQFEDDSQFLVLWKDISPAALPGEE
PHF1 Tudor domain (residues 25-87) Y47A, N-terminal His tag, sequence (O43189 25-87 Y47A): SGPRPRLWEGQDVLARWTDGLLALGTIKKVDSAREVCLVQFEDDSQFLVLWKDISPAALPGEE
T1 sequence (O43189 25-87): as the sequence (O43189 25-87) above
PHF1 Tudor F65A, sequence (O43189 25-87 F65A): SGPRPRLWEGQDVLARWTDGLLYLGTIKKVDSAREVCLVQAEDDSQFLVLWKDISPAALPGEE
PHF1 Tudor Y47A, sequence (O43189 25-87 Y47A): as the sequence (O43189 25-87 Y47A) above
PHF1, sequence (O43189 whole entry): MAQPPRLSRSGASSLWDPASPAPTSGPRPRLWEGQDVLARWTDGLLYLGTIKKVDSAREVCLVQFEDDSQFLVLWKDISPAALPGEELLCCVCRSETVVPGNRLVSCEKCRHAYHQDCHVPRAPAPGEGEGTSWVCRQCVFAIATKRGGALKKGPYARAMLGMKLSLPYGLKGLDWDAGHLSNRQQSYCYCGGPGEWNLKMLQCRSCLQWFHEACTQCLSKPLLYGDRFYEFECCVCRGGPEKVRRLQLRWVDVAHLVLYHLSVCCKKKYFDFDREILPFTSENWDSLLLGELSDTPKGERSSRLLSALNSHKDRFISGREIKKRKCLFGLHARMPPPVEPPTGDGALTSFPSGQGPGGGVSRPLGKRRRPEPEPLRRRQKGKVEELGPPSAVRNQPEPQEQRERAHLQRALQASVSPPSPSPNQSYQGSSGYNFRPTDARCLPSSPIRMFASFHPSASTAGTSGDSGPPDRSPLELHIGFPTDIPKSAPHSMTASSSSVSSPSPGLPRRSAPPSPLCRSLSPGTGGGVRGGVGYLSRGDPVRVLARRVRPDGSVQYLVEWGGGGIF
PHF1 Tudor, sequence (O43189 26-89): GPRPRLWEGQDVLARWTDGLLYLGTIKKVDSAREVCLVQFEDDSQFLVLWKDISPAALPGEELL
PHF1 Tudor W41A, sequence (O43189 25-87 W41A): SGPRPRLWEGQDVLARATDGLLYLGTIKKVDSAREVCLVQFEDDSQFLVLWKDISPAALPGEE

Consider “H3(31—40): previously reported 10-mer H3K36me3 peptide (ATGGVK(Me3)KPHR; UniProt P68431 32-41, looked up, fragment)”, for which the Kd in the assay with PHF1 Tudor domain [1] was 16 ± 4 µM.
Take `CCN(CCCC[C@H](NC(=O)[C@@H](NC(=O)CNC(=O)CN)C(C)C)C(=O)N[C@@H](CCCCN)C(=O)N1CCC[C@H]1C(=O)N[C@@H](CC(C)C)C(=O)N[C@@H](CCCNC(=N)N)C(N)=O)C(C)C` [UNC7643, Amino(((S)-5-amino-4-((S)-2-((S)-1-((2S,5S,8S)-14-amino-2-(4-aminobutyl)-5-(4-(ethyl(isopropyl)amino)butyl)-8-isopropyl-4,7,10,13-tetraoxo-3,6,9,12-tetraazatetradecanoyl)pyrrolidine-2-carboxamido)-4-methylpentanamido)-5-oxopentyl)amino)methaniminium] (H-GGV[Lys(Et,iPr)]KPLR-NH2): the “binding to mutant (in words)” value at PHF1 Tudor F65A, on PHF1 Tudor Y47A and at PHF1 Tudor W41A was “failed to bind” in each case. Besides, the “fold less potent than UNC6641” value at PHF1 Tudor domain [2] is on record as “about 10 fold”.
Take PHF1 (from UniProt O43189): the dissociation constant Kd in [3] is 4 µM.
Consider PHF1 Tudor (from UniProt O43189), for which the Kd in assay [4] was 16 µM.
GGV[N6‑ethyl‑N6‑(1-(furan-2-yl)ethyl)‑lysine]KPLR-NH2 [UNC6640]: in assay [5], binding was put at a Kd of 17.9 µM.
As for GGV[N6‑ethyl‑N6‑isopropyl‑lysine]KPLR-NH2 [UNC7643], the Kd in assay [6] was above 100 µM; in assay [5], 10.1 µM.
In the case of GGVK(Me3)KPHR-NH2 [H3K36me3 peptide H3(33-40), GGVKme3KPHR], the Kd in [7] was 22.3 µM.
With GGV[X2]KPLR-NH2 [UNC6641], the Kd in assay [6] is above 100 µM; in assay [8] it was 2.1 µM.
The molecule VGVK(Me3)KPH-NH2 [H3K36me3 peptide H3(33-39) G33V, VGVKme3KPH] gave a Kd in assay [7] of 48 µM.
In assay [7], GGVK(Me3)KPH-NH2 [H3K36me3 peptide H3(33-39), GGVKme3KPH] came in with a Kd of 52 µM.
